Test results as given in ChEMBL document CHEMBL3351464, “Identifying novel selective non-nucleoside DNA methyltransferase 1 inhibitors through docking-based virtual screening” (J Med Chem, 2014).
Active and inactive are the calls of the source. The calls are words filed in the database; no cut-off is given here.

Columns and labels:
[1] = tested on: HCT-116; assay: Induction of apoptosis in human HCT116 cells assessed as early apoptotic cells level at 0.75 uM incubated for 24 hrs by 7-AAD and annexin V staining-based flow cytometry (reference value: 4%); assay type: functional
[2] = molecular target: T1, DNA (cytosine-5)-methyltransferase 1 (Mus musculus, UniProt P13864); assay: (§1) Binding affinity to N-terminal His6-tagged mouse DNMT1 (731 to 1602 residues) expressed in Escherichia coli BL21 (DE3) by SPR assay
Method in brief: (§2)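 Measured by SPR at 25°C. Purified mouse DNMT1 was amine-coupled to a CM5 chip in 10 mM sodium acetate pH 5.0 and equilibrated overnight in HBS-EP (10 mM HEPES pH 7.4, 150 mM NaCl, 3 mM EDTA, 0.05% P20, 0.1% DMSO). Serially diluted compounds were injected with 120 s contact and 120 s dissociation, and KD was derived by the instrument evaluation software.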

[3] = molecular target: DNA (cytosine-5)-methyltransferase 1 (Mus musculus) (UniProt P13864); assay: as §1; method in brief: as §2
[4] = tested on: HCT-116; assay: Induction of apoptosis in human HCT116 cells assessed as late apoptotic cells level at 1.5 uM incubated for 24 hrs by 7-AAD and annexin V staining-based flow cytometry (reference value: 3.1%); assay type: functional
[5] = tested on: HCT-116; assay: Induction of apoptosis in human HCT116 cells assessed as early apoptotic cells level at 3 uM incubated for 24 hrs by 7-AAD and annexin V staining-based flow cytometry (reference value: 4%); assay type: functional
[6] = tested on: HCT-116; assay: Induction of apoptosis in human HCT116 cells assessed as necrotic cells level at 3 uM incubated for 24 hrs by 7-AAD and annexin V staining-based flow cytometry (reference value: 0.7%); assay type: functional
[7] = tested on: HCT-116; assay: Induction of apoptosis in human HCT116 cells assessed as viable cells at 3 uM incubated for 24 hrs by 7-AAD and annexin V staining-based flow cytometry (reference value: 92.2%); assay type: functional; conditions: HCT-116, 24 h, read-out: Activity
[8] = tested on: HCT-116; assay: Induction of apoptosis in human HCT116 cells assessed as early apoptotic cells level at 1.5 uM incubated for 24 hrs by 7-AAD and annexin V staining-based flow cytometry (reference value: 4%); assay type: functional
[9] = tested on: HCT-116; assay: Induction of apoptosis in human HCT116 cells incubated for 24 hrs by 7-AAD and annexin V staining-based flow cytometry; assay type: functional, cell-based
[10] = tested on: HCT-116; assay: Induction of apoptosis in human HCT116 cells assessed as necrotic cells level at 1.5 uM incubated for 24 hrs by 7-AAD and annexin V staining-based flow cytometry (reference value: 0.7%); assay type: functional
[11] = tested on: HCT-116; assay: Induction of apoptosis in human HCT116 cells assessed as late apoptotic cells level at 0.75 uM incubated for 24 hrs by 7-AAD and annexin V staining-based flow cytometry (reference value: 3.1%); assay type: functional
[12] = tested on: HCT-116; assay: Induction of apoptosis in human HCT116 cells assessed as viable cells at 1.5 uM incubated for 24 hrs by 7-AAD and annexin V staining-based flow cytometry (reference value: 92.2%); assay type: functional; conditions: HCT-116, 24 h, read-out: Activity
[13] = Binding affinity to DNA (unknown origin) at 0.0625 to 0.5 mM by ethidium bromide dye based agarose gel electrophoresis method
[14] = tested on: HCT-116; assay: Induction of apoptosis in human HCT116 cells assessed as viable cells at 0.75 uM incubated for 24 hrs by 7-AAD and annexin V staining-based flow cytometry (reference value: 92.2%); assay type: functional; conditions: HCT-116, 24 h, read-out: Activity
[15] = molecular target: T1, DNA (cytosine-5)-methyltransferase 1; assay: Inhibition of N-terminal His6-tagged mouse DNMT1 (731 to 1602 residues) expressed in Escherichia coli BL21 (DE3) incubated for 15 mins before addition of [3H]-SAM and poly(dI-dC).poly(dI-dC) by liquid scintillation counting based radioactive methylation assay
Method in brief: (§3)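 Enzyme was preincubated with compound for 15 min at room temperature, then reacted for 60 min at 37°C. Products were filter-captured, washed and counted by scintillation. IC50 came from a nonlinear dose-response fit; single-point tests used 50 µM.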

[16] = tested on: HCT-116; assay: Induction of apoptosis in human HCT116 cells assessed as late apoptotic cells level at 3 uM incubated for 24 hrs by 7-AAD and annexin V staining-based flow cytometry (reference value: 3.1%); assay type: functional
[17] = molecular target: DNA (cytosine-5)-methyltransferase 1 (Mus musculus) (UniProt P13864); assay: Inhibition of N-terminal His6-tagged mouse DNMT1 (731 to 1602 residues) expressed in Escherichia coli BL21 (DE3) at 50 uM incubated for 15 mins before addition of [3H]-SAM and poly(dI-dC).poly(dI-dC) by liquid scintillation counting based radioactive methylation assay; method in brief: as §3
[18] = tested on: HCT-116; assay: Induction of apoptosis in human HCT116 cells assessed as necrotic cells level at 0.75 uM incubated for 24 hrs by 7-AAD and annexin V staining-based flow cytometry (reference value: 0.7%); assay type: functional

T1 sequence (P13864 whole entry, the tested form may be a part): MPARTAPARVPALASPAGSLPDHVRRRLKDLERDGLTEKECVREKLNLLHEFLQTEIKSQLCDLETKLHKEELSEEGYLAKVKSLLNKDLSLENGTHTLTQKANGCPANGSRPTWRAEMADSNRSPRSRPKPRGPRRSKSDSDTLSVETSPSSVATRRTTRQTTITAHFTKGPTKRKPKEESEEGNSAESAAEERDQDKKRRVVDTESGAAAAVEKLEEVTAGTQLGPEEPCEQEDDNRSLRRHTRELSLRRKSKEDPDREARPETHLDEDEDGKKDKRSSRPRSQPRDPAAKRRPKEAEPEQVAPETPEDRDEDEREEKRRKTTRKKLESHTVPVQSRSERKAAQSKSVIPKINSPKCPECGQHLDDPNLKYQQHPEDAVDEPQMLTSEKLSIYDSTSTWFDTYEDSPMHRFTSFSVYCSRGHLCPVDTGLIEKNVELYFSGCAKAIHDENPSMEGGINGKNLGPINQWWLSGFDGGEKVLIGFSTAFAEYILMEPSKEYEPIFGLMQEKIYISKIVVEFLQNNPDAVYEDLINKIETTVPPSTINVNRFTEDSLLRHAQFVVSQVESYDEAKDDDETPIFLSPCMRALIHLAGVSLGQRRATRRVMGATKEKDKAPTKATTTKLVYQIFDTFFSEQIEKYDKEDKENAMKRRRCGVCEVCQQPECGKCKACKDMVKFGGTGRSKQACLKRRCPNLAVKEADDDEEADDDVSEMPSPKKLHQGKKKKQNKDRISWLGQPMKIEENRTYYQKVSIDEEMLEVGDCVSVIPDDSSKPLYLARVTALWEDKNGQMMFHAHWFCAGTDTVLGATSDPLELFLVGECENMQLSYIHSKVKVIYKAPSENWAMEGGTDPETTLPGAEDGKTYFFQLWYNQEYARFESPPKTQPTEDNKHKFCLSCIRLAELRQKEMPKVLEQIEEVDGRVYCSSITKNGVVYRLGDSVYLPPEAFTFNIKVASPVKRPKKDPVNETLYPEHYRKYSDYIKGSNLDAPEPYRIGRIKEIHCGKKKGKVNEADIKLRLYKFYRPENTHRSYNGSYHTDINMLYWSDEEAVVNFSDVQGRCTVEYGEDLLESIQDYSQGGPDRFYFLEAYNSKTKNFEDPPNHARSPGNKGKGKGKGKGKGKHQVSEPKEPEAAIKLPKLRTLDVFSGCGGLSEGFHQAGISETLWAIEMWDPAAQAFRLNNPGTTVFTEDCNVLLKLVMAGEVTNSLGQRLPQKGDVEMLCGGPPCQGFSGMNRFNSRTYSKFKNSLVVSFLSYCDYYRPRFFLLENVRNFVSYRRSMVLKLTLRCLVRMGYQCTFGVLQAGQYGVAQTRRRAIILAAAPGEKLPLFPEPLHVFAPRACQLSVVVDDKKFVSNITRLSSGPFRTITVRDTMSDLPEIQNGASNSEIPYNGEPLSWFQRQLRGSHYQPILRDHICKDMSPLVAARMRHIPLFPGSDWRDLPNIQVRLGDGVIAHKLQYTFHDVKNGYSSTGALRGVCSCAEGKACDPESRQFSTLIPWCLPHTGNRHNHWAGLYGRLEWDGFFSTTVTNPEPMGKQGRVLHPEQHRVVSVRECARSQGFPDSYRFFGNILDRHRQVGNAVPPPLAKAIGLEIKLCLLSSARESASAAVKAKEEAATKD
Sequence of DNA (cytosine-5)-methyltransferase 1 (Mus musculus) (P13864 whole entry, the tested form may be a part): as above

Structure (SMILES): CC(C)NCC(O)COC(Cn1c2ccccc2c2ccccc21)Cn1c2ccccc2c2ccccc21 (racemic)
- Activity [1]: 4.6%
- Kd [2]: 910 nM
- Activity [3]: Dose-dependent effect
- Activity [4]: 10.8%
- Activity [5]: 42.7%
- Activity [6]: 2.6%
- viability at 3 µM [7]: 27.5%
- Activity [8]: 12.5%
- Activity [9]: Dose-dependent effect
- Activity [10]: 0.7%
- Activity [11]: 4%
- viability at 1.5 µM [12]: 76%
- Activity [13]: inactive
- viability at 0.75 µM [14]: 91.1%
- IC50 [15]: 1700 nM
- Activity [16]: 27.2%
- inhibition [17]: 102%
- Activity [18]: 0.3%
